What was measured:
Homo sapiens [1] = species: Homo sapiens; assay: Selectivity ratio of Ki for human recombinant matriptase-2 to Ki for human recombinant matriptase
[2] = target: T1, Suppressor of tumorigenicity 14 protein (Homo sapiens, UniProt Q9Y5Y6); assay: Inhibition of human recombinant matriptase using Boc-Gln-Ala-Arg-AMC as substrate by microplate reader analysis
T1 sequence (Q9Y5Y6 whole entry): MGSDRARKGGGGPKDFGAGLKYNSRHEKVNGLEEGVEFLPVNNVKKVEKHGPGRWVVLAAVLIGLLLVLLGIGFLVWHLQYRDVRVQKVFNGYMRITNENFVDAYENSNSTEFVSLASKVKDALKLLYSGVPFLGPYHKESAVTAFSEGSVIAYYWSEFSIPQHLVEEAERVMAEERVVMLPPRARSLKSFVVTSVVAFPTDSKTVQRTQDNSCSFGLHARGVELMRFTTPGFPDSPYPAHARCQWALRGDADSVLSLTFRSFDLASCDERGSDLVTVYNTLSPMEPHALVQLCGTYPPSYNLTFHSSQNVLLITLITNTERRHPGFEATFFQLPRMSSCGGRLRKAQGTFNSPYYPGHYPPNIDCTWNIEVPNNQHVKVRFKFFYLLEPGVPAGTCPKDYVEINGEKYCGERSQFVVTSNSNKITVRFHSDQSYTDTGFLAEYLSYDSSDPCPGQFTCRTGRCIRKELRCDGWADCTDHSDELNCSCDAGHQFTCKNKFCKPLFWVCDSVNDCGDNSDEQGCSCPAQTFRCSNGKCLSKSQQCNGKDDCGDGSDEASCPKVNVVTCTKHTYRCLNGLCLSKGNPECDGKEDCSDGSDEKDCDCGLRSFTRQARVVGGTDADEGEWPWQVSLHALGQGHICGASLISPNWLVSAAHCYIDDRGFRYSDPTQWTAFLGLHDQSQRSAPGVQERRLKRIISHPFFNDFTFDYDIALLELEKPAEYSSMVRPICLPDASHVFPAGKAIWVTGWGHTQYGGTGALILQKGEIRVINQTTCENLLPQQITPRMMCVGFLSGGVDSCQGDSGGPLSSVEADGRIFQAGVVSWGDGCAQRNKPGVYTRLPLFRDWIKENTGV
Method in brief: (§1)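 Recombinant human matriptase (aa 596−[…]) or matriptase-2 (aa 78−811), active-site titrated with MUGB; 1 nM enzyme at room temperature in 50 mM Tris-HCl, 15 mM NaCl, pH 7.4. AMC release read at 360/441 nm. If inhibition occurred at I/E = 10, Ki came from a Morrison fit; otherwise from substrate-velocity curves fitted to the best reversible model. At least 3 runs in duplicate, mean ± SD.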

[3] = target: T2, Transmembrane protease serine 6 (Homo sapiens, UniProt Q8IU80); assay: Inhibition of human recombinant matriptase-2 using Boc-Gln-Ala-Arg-AMC as substrate by microplate reader analysis; method in brief: as §1
T2 sequence (Q8IU80 whole entry): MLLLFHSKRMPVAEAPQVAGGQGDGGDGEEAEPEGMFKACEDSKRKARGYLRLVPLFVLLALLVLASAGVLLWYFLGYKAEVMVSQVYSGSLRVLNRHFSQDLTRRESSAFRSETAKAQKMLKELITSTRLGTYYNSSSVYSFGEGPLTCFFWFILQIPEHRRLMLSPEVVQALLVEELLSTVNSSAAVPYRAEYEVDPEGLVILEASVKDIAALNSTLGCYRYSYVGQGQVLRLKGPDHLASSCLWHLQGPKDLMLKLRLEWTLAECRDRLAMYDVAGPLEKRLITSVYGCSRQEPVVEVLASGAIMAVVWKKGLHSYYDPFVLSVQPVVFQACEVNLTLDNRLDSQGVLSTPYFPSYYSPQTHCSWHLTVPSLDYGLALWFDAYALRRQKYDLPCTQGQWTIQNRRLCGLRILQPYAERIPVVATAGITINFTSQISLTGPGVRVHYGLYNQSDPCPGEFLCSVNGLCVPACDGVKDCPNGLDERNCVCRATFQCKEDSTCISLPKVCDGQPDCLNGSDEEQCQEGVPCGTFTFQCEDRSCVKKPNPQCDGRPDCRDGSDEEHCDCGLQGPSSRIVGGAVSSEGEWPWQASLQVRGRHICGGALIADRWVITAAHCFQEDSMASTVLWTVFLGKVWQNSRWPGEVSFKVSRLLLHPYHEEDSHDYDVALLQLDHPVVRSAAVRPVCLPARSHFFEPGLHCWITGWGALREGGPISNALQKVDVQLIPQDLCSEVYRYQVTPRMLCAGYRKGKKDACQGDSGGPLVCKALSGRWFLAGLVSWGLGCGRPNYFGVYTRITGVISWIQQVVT

Homo sapiens [4] = species: Homo sapiens; assay: Selectivity ratio of Ki for human recombinant matriptase to Ki for human recombinant matriptase-2

Ratio Ki (Homo sapiens [1]) | Ki [2] | Ki [3] | Ratio Ki (Homo sapiens [4]) | Structure (SMILES)
128 | 0.061 nM | 7.8 nM | – | N=C(N)NCCC[C@H](NC(=O)[C@@H]1CCCN1C(=O)[C@H](CCC(N)=O)NC(=O)[C@@H](N)CCCNC(=N)N)C(=O)c1nc2ccccc2s1
4 | 0.18 nM | 0.74 nM | – | N=C(N)NCCC[C@H](NC(=O)[C@H](Cc1ccc(O)cc1)NC(=O)[C@H](CCC(N)=O)NC(=O)[C@@H](N)CCCNC(=N)N)C(=O)c1nc2ccccc2s1
1.79 | 1.4 nM | 2.48 nM | – | CC(C)C[C@H](NC(=O)[C@@H](N)CCCNC(=N)N)C(=O)N[C@@H](CO)C(=O)N[C@@H](CCCNC(=N)N)C(=O)c1nc2ccccc2s1
45 | 0.14 nM | 6.3 nM | – | C[C@H](NC(=O)[C@H](Cc1ccc(O)cc1)NC(=O)[C@@H](N)CCCNC(=N)N)C(=O)N[C@@H](CCCNC(=N)N)C(=O)c1nc2ccccc2s1
90 | 0.15 nM | 13.5 nM | – | CC(C)C[C@H](N)C(=O)N[C@@H](CCC(N)=O)C(=O)N[C@@H](C)C(=O)N[C@@H](CCCNC(=N)N)C(=O)c1nc2ccccc2s1
3 | 14.7 nM | 46.8 nM | – | N=C(N)NCCC[C@H](NC(=O)[C@@H](N)Cc1c[nH]c2ccccc12)C(=O)N[C@@H](CCC(=O)O)C(=O)N[C@@H](CCCNC(=N)N)C(=O)c1nc2ccccc2s1
0.63 | 3.22 nM | 1.98 nM | 2 | CC(C)C[C@H](N)C(=O)N[C@@H](Cc1c[nH]c2ccccc12)C(=O)N[C@@H](Cc1c[nH]c2ccccc12)C(=O)N[C@@H](CCCNC(=N)N)C(=O)c1nc2ccccc2s1
0.13 | 7.98 nM | 1.03 nM | 8 | N=C(N)NCCC[C@H](NC(=O)[C@H](Cc1ccc(O)cc1)NC(=O)[C@H](CS)NC(=O)[C@@H](N)Cc1c[nH]c2ccccc12)C(=O)c1nc2ccccc2s1
378 | 0.092 nM | 34.8 nM | – | C[C@H](NC(=O)[C@H](CCC(N)=O)NC(=O)[C@@H](N)CO)C(=O)N[C@@H](CCCNC(=N)N)C(=O)c1nc2ccccc2s1
22 | 0.72 nM | 15.4 nM | – | C[C@H](NC(=O)[C@H](CCCNC(=N)N)NC(=O)[C@@H](N)CCCNC(=N)N)C(=O)N[C@@H](CCCNC(=N)N)C(=O)c1nc2ccccc2s1
62 | 0.45 nM | 24.8 nM | – | C[C@H](NC(=O)[C@H](CC(N)=O)NC(=O)[C@@H](N)CCCCN)C(=O)N[C@@H](CCCNC(=N)N)C(=O)c1nc2ccccc2s1
49 | 0.91 nM | 47.8 nM | – | N=C(N)NCCC[C@H](NC(=O)[C@@H]1CCCN1C(=O)[C@H](CC(N)=O)NC(=O)[C@@H](N)CCCNC(=N)N)C(=O)c1nc2ccccc2s1

Structure (SMILES) | Ratio Ki (Homo sapiens [1]) | Ki [2] | Ki [3] | Ratio Ki (Homo sapiens [4])
C[C@H](NC(=O)[C@H](CCCCN)NC(=O)[C@@H](N)Cc1ccc(O)cc1)C(=O)N[C@@H](CCCNC(=N)N)C(=O)c1nc2ccccc2s1 | 23 | 0.89 nM | 20.8 nM | –
CC(C)[C@H](NC(=O)[C@H](Cc1ccc(O)cc1)NC(=O)[C@@H](N)Cc1ccc(O)cc1)C(=O)N[C@@H](CCCNC(=N)N)C(=O)c1nc2ccccc2s1 | 0.08 | 31.5 nM | 2.56 nM | 13
N=C(N)NCCC[C@H](NC(=O)[C@H](Cc1ccccc1)NC(=O)[C@H](CCC(N)=O)NC(=O)[C@@H](N)CCCNC(=N)N)C(=O)c1nc2ccccc2s1 | 6 | 0.23 nM | 1.4 nM | –

Source: ChEMBL document CHEMBL3351530, “Analysis of subpocket selectivity and identification of potent selective inhibitors for matriptase and matriptase-2” (J Med Chem, 2014)
